Assay results reported in ChEMBL document CHEMBL1799977, “Discovery of MK-0952, a selective PDE4 inhibitor for the treatment of long-term memory loss and mild cognitive impairment” (Bioorg Med Chem Lett, 2010).
Values belong to the compound of their own block, whether it stands above or below them. Active and inactive are the calls of the source. The calls are words filed in the database; no cut-off is given here.

What was measured:
Hepatocyte = assay: Increase in CYP3A4 protein level in human primary hepatocytes at 10 uM by Western blot analysis relative to rifampicin; format: ADME, cell-based
Method in brief: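 Human primary cultured hepatocytes exposed to 10 µM compound; CYP3A4 protein measured by Western blot relative to rifampicin at 10 µM.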

[1] = Oral bioavailability in dog at 3 mg/kg; format: ADME, organism-based, Canis lupus familiaris; details: in vivo
CYP3A = CYP3A (Homo sapiens, UniProt P08684+P20815+P24462+Q9HB55); assay: Inhibition of human CYP3A; format: ADME
[2] = Clearance in dog at 3 mg/kg, po or 1 mg/kg, iv; format: ADME, organism-based, Canis lupus familiaris; details: in vivo
[3] = Metabolic stability in dog hepatocytes assessed as compound metabolism level; format: ADME, cell-based, Canis lupus familiaris, Hepatocyte; details: read-out: Activity
[4] = Clearance in rat at 10 mg/kg, po or 3 mg/kg, iv; format: ADME, organism-based; details: in vivo
Rattus norvegicus [5] = species: Rattus norvegicus; assay: Ratio MED for cognitive enhancing effect in lister rat during water maze delayed matching to position test to MED for adverse effect in lister rat during conditional taste aversion test; format: functional
Method in brief: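 Therapeutic window as water maze MED over CTA MED. Water maze: rats dosed orally daily in 0.5% methocel before sample trial, 0.01–3.0 mg/kg, n = 10; four 60 s trials/day, 4 h inter-trial delay, savings score. CTA: water-deprived male hooded Lister rats, 20 min 0.1% saccharin on two conditioning days, oral dose immediately after; LiCl 30.0 mg/kg ip control; test-day intake.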

Plasma [6] = assay: Drug level in plasma of Lister rat during conditional taste aversion test; format: ADME, cell-free
Method in brief: (§1)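 Male hooded Lister rats in the conditioned taste aversion test given oral compound in 0.5% methocel. Plasma and whole brain levels were measured on the tested animals 90 min post-dosing.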

[7] = Metabolic stability in human hepatocytes assessed as compound metabolism level; format: ADME, cell-based, Hepatocyte; details: read-out: Activity
[8] = Inhibition of PDE4 activity in rhesus monkey whole blood assessed as inhibition of LPS-induced TNF-alpha release; format: tissue-based; details: Macaca mulatta
[9] = Clearance in rhesus monkey at 10 mg/kg, po or 1 mg/kg, iv; format: ADME, organism-based, Macaca mulatta; details: in vivo
[10] = target: 3',5'-cyclic-AMP phosphodiesterase 4A (Homo sapiens, UniProt P27815); assay: Inhibition of PDE4A; details: pooled result: one value given for 3 cell lines, strains, targets or settings
Chain of 3',5'-cyclic-AMP phosphodiesterase 4A (P27815 whole entry, the tested form may be a part): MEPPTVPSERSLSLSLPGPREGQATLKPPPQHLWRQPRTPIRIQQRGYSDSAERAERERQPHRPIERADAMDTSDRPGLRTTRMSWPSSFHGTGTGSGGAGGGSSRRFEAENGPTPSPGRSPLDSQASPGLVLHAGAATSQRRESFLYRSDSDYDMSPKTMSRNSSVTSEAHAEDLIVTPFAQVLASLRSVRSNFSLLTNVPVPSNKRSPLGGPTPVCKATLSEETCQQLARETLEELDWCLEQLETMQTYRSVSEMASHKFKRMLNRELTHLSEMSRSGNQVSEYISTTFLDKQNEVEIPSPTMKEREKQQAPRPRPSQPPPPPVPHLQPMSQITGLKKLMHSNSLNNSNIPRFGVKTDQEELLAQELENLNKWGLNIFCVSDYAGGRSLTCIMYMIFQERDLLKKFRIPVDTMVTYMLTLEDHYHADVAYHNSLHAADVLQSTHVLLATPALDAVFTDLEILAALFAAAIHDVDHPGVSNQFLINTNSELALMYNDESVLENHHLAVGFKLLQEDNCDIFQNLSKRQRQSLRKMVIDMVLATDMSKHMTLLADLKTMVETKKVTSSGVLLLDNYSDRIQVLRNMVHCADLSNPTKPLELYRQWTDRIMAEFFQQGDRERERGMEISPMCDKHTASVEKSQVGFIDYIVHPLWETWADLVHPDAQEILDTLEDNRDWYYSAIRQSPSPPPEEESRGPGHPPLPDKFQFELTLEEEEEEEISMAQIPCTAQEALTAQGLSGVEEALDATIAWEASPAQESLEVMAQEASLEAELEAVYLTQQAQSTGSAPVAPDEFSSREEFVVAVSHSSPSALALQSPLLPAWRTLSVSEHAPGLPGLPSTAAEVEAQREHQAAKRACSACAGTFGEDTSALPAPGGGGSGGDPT
Method in brief: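 Catalytic domains of PDE4A, B and D expressed as GST constructs in SF9 cells (baculovirus). IC50s are averages of at least two experiments.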

Cytochrome P450 2D6 = Cytochrome P450 2D6 (Homo sapiens, UniProt P10635); assay: Inhibition of human CYP2D6; format: ADME
Chain of Cytochrome P450 2D6 (P10635 whole entry): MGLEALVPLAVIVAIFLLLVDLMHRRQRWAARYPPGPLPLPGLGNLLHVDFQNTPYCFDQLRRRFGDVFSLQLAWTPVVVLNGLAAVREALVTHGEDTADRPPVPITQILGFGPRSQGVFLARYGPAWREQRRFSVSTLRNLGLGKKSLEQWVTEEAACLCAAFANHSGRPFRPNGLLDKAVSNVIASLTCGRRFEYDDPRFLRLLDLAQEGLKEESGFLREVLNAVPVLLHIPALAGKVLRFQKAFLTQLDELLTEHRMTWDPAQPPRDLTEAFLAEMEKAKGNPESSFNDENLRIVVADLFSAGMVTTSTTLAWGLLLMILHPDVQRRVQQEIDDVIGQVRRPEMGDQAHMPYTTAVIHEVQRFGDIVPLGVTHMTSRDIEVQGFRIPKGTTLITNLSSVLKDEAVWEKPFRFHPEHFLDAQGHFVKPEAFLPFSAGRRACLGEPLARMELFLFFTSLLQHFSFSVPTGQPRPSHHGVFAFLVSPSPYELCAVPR

Rattus norvegicus [11] = species: Rattus norvegicus; assay: Cognitive enhancing effect in Lister rat assessed as change in escape latency pretreated 90 mins before sample phase by water maze delayed matching to position test; format: functional; details: read-out: MED
Method in brief: (§2)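 Rats in a water maze with the platform moved daily, four 60 s trials per day over five days. Oral dosing in 0.5% methocel, 90 or 30 min before the sample trial. Savings score = escape latency difference between trials 1 and 2 over a 4 h delay. n = 10; Newman–Keuls test.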

[12] = Half life in rhesus monkey at 10 mg/kg, po or 1 mg/kg, iv; format: ADME, organism-based, Macaca mulatta; details: in vivo
[13] = Oral bioavailability in squirrel monkey at 10 mg/kg; format: ADME, organism-based; details: saimiri, in vivo
Rattus norvegicus [14] = species: Rattus norvegicus; assay: Induction of adverse effect in Lister rat assessed as induction of malaise by conditional taste aversion test; format: organism-based; details: in vivo
Method in brief: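 Singly housed male hooded Lister rats, water-deprived 22.5 h/day. On two conditioning days they had 20 min access to 0.1% saccharin, then received oral compound in 0.5% methocel, vehicle, or LiCl 30 mg/kg ip. Consumption on test day was compared with baseline (n = 6–8; Dunnett's test).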

[15] = Half life in rat at 10 mg/kg, po or 3 mg/kg, iv; format: ADME, organism-based; details: in vivo
[16] = Inhibition of PDE4 activity in rat whole blood assessed as inhibition of LPS-induced TNF-alpha release; format: tissue-based
Cytochrome P450 1A2 = target: T1, Cytochrome P450 1A2 (Homo sapiens, UniProt P05177); assay: Inhibition of human CYP1A2; format: ADME
T1 sequence (P05177 whole entry): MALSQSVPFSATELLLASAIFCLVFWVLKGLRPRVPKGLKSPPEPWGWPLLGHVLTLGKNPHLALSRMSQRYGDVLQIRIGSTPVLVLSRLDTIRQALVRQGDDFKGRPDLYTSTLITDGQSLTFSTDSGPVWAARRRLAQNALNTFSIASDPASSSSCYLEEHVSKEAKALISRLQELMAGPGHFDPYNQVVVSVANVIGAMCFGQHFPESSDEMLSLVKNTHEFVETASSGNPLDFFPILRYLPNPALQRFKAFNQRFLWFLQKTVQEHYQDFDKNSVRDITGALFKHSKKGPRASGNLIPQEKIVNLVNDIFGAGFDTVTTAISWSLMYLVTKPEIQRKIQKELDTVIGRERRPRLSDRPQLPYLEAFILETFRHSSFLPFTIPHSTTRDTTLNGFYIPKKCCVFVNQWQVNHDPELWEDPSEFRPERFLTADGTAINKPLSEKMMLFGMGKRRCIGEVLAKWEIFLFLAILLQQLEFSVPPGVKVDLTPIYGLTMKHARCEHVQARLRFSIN

Brain [17] = assay: Drug level in brain of Lister rat during conditional taste aversion test; format: ADME, tissue-based; details: in vivo, read-out: Drug uptake; method in brief: as §1
Phosphodiesterase 4 = Phosphodiesterase 4 (Homo sapiens, UniProt P27815+Q08499+Q07343+Q08493); assay: Inhibition of PDE4 activity in human whole blood assessed as inhibition of LPS-induced TNF-alpha release
[18] = Drug excretion in bile cannulated male rat assessed as excretion of parent compound in bile at 3 mg/kg, iv using [3H]-labeled compound measured after 8 hrs; format: ADME, organism-based; parameters: dose 3 mg/kg, route intravenous; details: in vivo
Method in brief: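 Permanently bile-cannulated male rats dosed iv with tritiated compound (3 mg/kg, 100 μCi/kg); bile collected 0–8 h and parent expressed as % of total radioactivity.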

[19] = Half life in dog at 3 mg/kg, po or 1 mg/kg, iv; format: ADME, organism-based, Canis lupus familiaris; details: in vivo
Cytochrome P450 2C9 [20] = target: T2, Cytochrome P450 2C9 (Homo sapiens, UniProt P11712); assay: Inhibition of human CYP2C9; format: ADME
T2 sequence (P11712 whole entry): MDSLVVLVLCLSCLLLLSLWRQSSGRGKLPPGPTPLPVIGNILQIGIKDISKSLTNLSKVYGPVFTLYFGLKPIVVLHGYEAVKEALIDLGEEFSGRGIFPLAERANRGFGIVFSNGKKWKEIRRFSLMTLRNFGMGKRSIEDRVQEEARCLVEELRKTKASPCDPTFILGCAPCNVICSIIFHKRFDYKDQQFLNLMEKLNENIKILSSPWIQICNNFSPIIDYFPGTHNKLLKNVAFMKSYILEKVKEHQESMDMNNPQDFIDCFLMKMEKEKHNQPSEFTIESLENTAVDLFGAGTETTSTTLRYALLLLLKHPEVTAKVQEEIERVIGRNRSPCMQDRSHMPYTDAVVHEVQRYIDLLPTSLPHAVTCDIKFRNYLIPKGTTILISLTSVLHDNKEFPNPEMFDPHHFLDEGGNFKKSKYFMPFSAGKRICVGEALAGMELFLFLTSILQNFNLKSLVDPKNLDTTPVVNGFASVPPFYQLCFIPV

[21] = Clearance in squirrel monkey at 10 mg/kg, po or 1 mg/kg, iv; format: ADME, organism-based; details: saimiri, in vivo
Brain [22] = assay: Drug level in brain of Lister rat during water maze delayed matching to position test; details: in vivo, read-out: Drug uptake
[23] = Oral bioavailability in rat at 10 mg/kg; format: ADME, organism-based; details: in vivo
[24] = Inhibition of PDE4 activity in squirrel monkey whole blood assessed as inhibition of LPS-induced TNF-alpha release; format: tissue-based; details: Saimiri
[25] = Metabolic stability in female rat hepatocytes assessed as compound metabolism level; format: ADME, cell-based, Hepatocyte; details: read-out: Activity
[26] = Oral bioavailability in rhesus monkey at 10 mg/kg; format: ADME, organism-based, Macaca mulatta; details: in vivo
[27] = Metabolic stability in rhesus monkey hepatocytes assessed as compound metabolism level; format: ADME, cell-based, Macaca mulatta, Hepatocyte; details: read-out: Activity
[28] = Half life in squirrel monkey at 10 mg/kg, po or 1 mg/kg, iv; format: ADME, organism-based; details: saimiri, in vivo
Plasma [29] = assay: Drug level in plasma of Lister rat during water maze delayed matching to position test
[30] = Metabolic stability in male rat hepatocytes assessed as compound metabolism level; format: ADME, cell-based, Hepatocyte; details: read-out: Activity
Rattus norvegicus [31] = assay: Cognitive enhancing effect in Lister rat assessed as recognition of novel object at 0.1 mg/kg, po pretreated 90 mins before sample phase by novel object recognition test; format: functional, organism-based; parameters: dose 0.1 mg/kg
Method in brief: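 Novel object recognition in rats. Oral dosing in 0.5% methocel 90 min before the sample trial, which ended at 25 s of exploration or 3 min. Choice trial followed with a familiar and a novel object. d2 score = (novel − familiar)/total exploration. n = 21–24; Newman–Keuls test.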

Rattus norvegicus [32] = species: Rattus norvegicus; assay: Cognitive enhancing effect in Lister rat assessed as change in escape latency pretreated 30 mins before sample phase by water maze delayed matching to position test; format: functional; details: read-out: MED; method in brief: as §2
Rattus norvegicus [33] = species: Rattus norvegicus; assay: Cognitive enhancing effect in Lister rat assessed as change in escape latency pretreated before sample phase by water maze delayed matching to position test; format: functional; details: read-out: MED; method in brief: as §2
Cytochrome P450 2C9 [34] = target: T2, Cytochrome P450 2C9; assay: Competitive inhibition of CYP2C9; format: ADME
[35] = Ratio IC50 for PDE4 activity in human whole blood to IC50 for PDE4; format: tissue-based
Method in brief: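 Ratio of two IC50s. The numerator is from human whole blood stimulated with LPS, read as inhibition of TNF-α release. The denominator (PDE4QT) is the mean of the IC50s on the PDE4A, B and D catalytic domains. These were expressed as GST constructs in Sf9 cells by baculovirus. Each IC50 is the average of at least two experiments.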

Activity (Hepatocyte): 23%
bioavailability [1]: 100%
IC50 (CYP3A): > 100 µM
clearance [2]: 0.222 L/h/kg
metabolised [3]: 30%
clearance [4]: 0.06 L/h/kg
concentration (Plasma [6]): 12.1 µM
metabolised [7]: 2%
IC50 [8]: 0.94 µM
clearance [9]: 0.078 L/h/kg
IC50 [10]: 0.00053 µM
IC50 (Cytochrome P450 2D6): > 100 µM
half-life [12]: 6.5 h
bioavailability [13]: 41%
half-life [15]: 3.5 h
IC50 [16]: 0.45 µM
IC50 (Cytochrome P450 1A2): > 100 µM
concentration (Brain [17]): 0.29 µM
IC50 (Phosphodiesterase 4): 0.55 µM
Activity [18]: > 35%
half-life [19]: 6.6 h
IC50 (Cytochrome P450 2C9 [20]): > 100 µM
clearance [21]: 0.102 L/h/kg
concentration (Brain [22]): 0.0092 µM
bioavailability [23]: 38%
IC50 [24]: 0.052 µM
metabolised [25]: 20%
bioavailability [26]: 77%
metabolised [27]: 10%
half-life [28]: 4.3 h
concentration (Plasma [29]): 0.39 µM
metabolised [30]: 5%
Compound: O=C(NC1CC1)c1cn(-c2cccc(-c3ccc([C@@H]4C[C@H]4C(=O)O)c(F)c3)c2)c2ncccc2c1=O
Ratio (Rattus norvegicus [5]): 100
minimal effective dose (Rattus norvegicus [11]): 0.1 mg/kg
MED (Rattus norvegicus [14]): 10 mg/kg

concentration (Plasma [6]): 0.113 µM
IC50 [16]: 0.023 µM
concentration (Brain [17]): 0.021 µM
concentration (Brain [22]): 0.0051 µM
concentration (Plasma [29]): 0.027 µM
Compound: Cc1noc(/C(=C/c2cccc(-c3cc(C(C)(C)S(C)(=O)=O)cc4cccnc34)c2)c2ccc(S(C)(=O)=O)cc2)n1
Activity (Rattus norvegicus [31]): Active
MED (Rattus norvegicus [14]): 1 mg/kg
minimal effective dose (Rattus norvegicus [32]): 0.3 mg/kg

concentration (Plasma [6]): 0.828 µM
IC50 [10]: 0.0051 µM
IC50 (Cytochrome P450 2C9 [34]): 40 µM
IC50 [16]: 0.064 µM
concentration (Brain [17]): 0.048 µM
IC50 (Phosphodiesterase 4): 0.19 µM
concentration (Brain [22]): 0.015 µM
concentration (Plasma [29]): 0.258 µM
Compound: O=C(NC1CC1)c1cn(-c2cccc(C#Cc3ccc[n+]([O-])c3)c2)c2ncccc2c1=O [MK-0873]
minimal effective dose (Rattus norvegicus [33]): 0.3 mg/kg
MED (Rattus norvegicus [14]): 1 mg/kg
Ratio IC50 [35]: 37
